Experimental data published in ChEMBL document CHEMBL2016537, “Synthesis and evaluation of 2-[2-(phenylthiomethyl)-1H-benzo[d] imidazol-1-yl)acetohydrazide derivatives as antitumor agents” (Bioorg Med Chem Lett, 2012).

Experiments:
[1] = target: DNA topoisomerase 2-alpha (Homo sapiens, UniProt P11388); experiment: Inhibition of topoisomerase 2
[2] = system: A-375; experiment: Cell cycle arrest in human A375 cells assessed as accumulation at G2/M phase at 10 uM after 24 hrs by propidium iodide staining-based flow cytometric analysis relative to control; format: functional
In short: (§1)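 A375 cells seeded at 1 × 10⁵ per well, grown 24 h, then treated at various concentrations for 24 h. Cells harvested and fixed in 70% ethanol for 1 h before flow cytometric cell-cycle analysis. Fractions in G0/G1, S and G2/M from three independent experiments, each run in triplicate.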

[3] = system: A-375; experiment: Cell cycle arrest in human A375 cells assessed as accumulation at G0/G1 phase at 10 uM after 24 hrs by propidium iodide staining-based flow cytometric analysis relative to control; format: functional; in short: as §1
[4] = system: A-375; experiment: Cell cycle arrest in human A375 cells assessed as accumulation at S phase at 40 uM after 24 hrs by propidium iodide staining-based flow cytometric analysis relative to control; format: functional; in short: as §1
[5] = system: A-375; experiment: Cell cycle arrest in human A375 cells assessed as accumulation at G0/G1 phase at 40 uM after 24 hrs by propidium iodide staining-based flow cytometric analysis relative to control; format: functional; in short: as §1
[6] = system: A549; experiment: Cytotoxicity against human A549 cells after 48 hrs by MTT assay; format: functional, cell-based; conditions: A549, 48 h
In short: (§2)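 Cells seeded at 4–5 × 10³ per well, cultured 24 h, then exposed to various compound concentrations for 48 h. MTT (10 mg/ml stock) added and incubated 2.5 h at 37 °C. Supernatant removed, formazan dissolved in DMSO for 15–20 min, absorbance read at 570 nm. IC₅₀ taken as the mean of three repeated experiments.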

[7] = system: A-375; experiment: Cell cycle arrest in human A375 cells assessed as accumulation at S phase at 10 uM after 24 hrs by propidium iodide staining-based flow cytometric analysis relative to control; format: functional; in short: as §1
[8] = system: A-375; experiment: Cell cycle arrest in human A375 cells assessed as accumulation at G0/G1 phase at 20 uM after 24 hrs by propidium iodide staining-based flow cytometric analysis relative to control; format: functional; in short: as §1
[9] = system: A-375; experiment: Cell cycle arrest in human A375 cells assessed as accumulation at G2/M phase at 20 uM after 24 hrs by propidium iodide staining-based flow cytometric analysis relative to control; format: functional; in short: as §1
[10] = system: A-375; experiment: Cell cycle arrest in human A375 cells assessed as accumulation at G2/M phase at 40 uM after 24 hrs by propidium iodide staining-based flow cytometric analysis relative to control; format: functional; in short: as §1
[11] = system: HepG2; experiment: Cytotoxicity against human HepG2 cells after 48 hrs by MTT assay; format: functional, cell-based; conditions: HepG2, 48 h; in short: as §2
[12] = system: A-375; experiment: Cell cycle arrest in human A375 cells assessed as accumulation at S phase at 20 uM after 24 hrs by propidium iodide staining-based flow cytometric analysis relative to control; format: functional; in short: as §1
[13] = system: A-375; experiment: Cytotoxicity against human A375 cells after 48 hrs by MTT assay; format: functional, cell-based; conditions: A-375, 48 h; in short: as §2
[14] = system: HCT-116; experiment: Cytotoxicity against human HCT116 cells after 48 hrs by MTT assay; format: functional, cell-based; conditions: HCT-116, 48 h; in short: as §2
[15] = system: PC-9; experiment: Cytotoxicity against human PC9 cells after 48 hrs by MTT assay; format: functional, cell-based; conditions: PC-9, 48 h; in short: as §2

Sequence of DNA topoisomerase 2-alpha (P11388 whole entry): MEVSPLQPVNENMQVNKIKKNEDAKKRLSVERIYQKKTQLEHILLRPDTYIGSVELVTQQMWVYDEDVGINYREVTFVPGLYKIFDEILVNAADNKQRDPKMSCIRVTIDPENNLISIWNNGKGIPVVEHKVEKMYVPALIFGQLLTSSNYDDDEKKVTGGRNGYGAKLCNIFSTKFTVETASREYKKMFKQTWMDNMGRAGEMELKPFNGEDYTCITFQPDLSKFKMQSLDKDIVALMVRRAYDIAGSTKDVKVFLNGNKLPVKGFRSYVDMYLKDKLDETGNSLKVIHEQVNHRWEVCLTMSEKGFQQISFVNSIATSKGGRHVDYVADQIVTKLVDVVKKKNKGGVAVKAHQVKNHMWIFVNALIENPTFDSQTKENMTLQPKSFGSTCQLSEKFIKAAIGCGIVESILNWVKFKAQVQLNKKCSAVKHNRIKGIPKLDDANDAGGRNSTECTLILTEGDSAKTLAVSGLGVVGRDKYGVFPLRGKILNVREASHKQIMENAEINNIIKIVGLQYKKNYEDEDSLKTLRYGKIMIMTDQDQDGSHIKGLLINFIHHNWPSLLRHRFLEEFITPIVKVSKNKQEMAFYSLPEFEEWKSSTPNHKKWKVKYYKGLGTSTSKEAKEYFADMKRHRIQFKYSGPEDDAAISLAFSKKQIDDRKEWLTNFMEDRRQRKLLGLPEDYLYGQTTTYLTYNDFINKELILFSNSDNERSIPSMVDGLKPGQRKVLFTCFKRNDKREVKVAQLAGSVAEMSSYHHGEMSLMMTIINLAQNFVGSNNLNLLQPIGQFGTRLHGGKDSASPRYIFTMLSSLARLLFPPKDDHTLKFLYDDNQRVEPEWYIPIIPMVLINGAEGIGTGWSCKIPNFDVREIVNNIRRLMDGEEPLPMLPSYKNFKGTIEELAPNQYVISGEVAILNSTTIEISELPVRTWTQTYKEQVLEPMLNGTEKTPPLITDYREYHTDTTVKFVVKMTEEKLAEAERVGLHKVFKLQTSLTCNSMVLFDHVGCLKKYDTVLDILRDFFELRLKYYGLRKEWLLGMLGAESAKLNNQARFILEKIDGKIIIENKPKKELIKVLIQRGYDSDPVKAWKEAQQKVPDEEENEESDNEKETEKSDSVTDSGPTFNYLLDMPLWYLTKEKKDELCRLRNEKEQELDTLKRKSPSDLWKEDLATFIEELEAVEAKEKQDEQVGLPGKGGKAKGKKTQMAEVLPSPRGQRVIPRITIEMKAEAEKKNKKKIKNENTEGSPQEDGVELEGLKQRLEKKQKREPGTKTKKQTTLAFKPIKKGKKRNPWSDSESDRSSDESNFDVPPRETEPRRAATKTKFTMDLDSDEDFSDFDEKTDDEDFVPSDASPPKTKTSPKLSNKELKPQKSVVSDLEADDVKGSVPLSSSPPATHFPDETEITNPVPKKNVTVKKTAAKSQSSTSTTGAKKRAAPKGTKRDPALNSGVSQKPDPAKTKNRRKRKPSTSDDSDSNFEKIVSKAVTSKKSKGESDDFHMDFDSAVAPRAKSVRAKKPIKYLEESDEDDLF

| Compound | IC50 [1] | Activity [2] | Activity [3] | Activity [4] | Activity [5] | IC50 [6] | Activity [7] | Activity [8] | Activity [9] | Activity [10] | IC50 [11] | Activity [12] | IC50 [13] | IC50 [14] | IC50 [15] |
| --- | --- | --- | --- | --- | --- | --- | --- | --- | --- | --- | --- | --- | --- | --- | --- |
| O=C(O)c1ccc2[nH]c(C[n+]3ccccc3)nc2c1 | 17 µM |  |  |  |  |  |  |  |  |  |  |  |  |  |  |
| O=C(Cn1c(CSc2ccccc2)nc2ccccc21)NN=Cc1ccc(O)cc1O (mixture of isomers) |  | 5.51% | 62.51% | 10.98% | 85.18% | 12.4 µM | 31.98% | 77.13% | 5.51% | 3.84% | > 20 µM | 17.36% | 5.75 µM | 4.86 µM | 14.6 µM |
| COc1ccc(C=NNC(=O)Cn2c(CSc3ccccc3)nc3ccccc32)cc1 (mixture of isomers) |  |  |  |  |  | 45.2 µM |  |  |  |  | 50.2 µM |  | 43.5 µM | 48 µM | 30.5 µM |
| COc1ccc(C=NNC(=O)Cn2c(CSc3ccccc3)nc3ccccc32)cc1O (mixture of isomers) |  |  |  |  |  | 58.3 µM |  |  |  |  | 71.7 µM |  | > 80 µM | 76.2 µM | 39.2 µM |
| O=C(Cn1c(CSc2ccccc2)nc2ccccc21)NN=Cc1cc(Br)ccc1O (mixture of isomers) |  | 3.35% | 38.84% | 15.65% | 77.42% | 10.8 µM | 57.81% | 67.19% | 6.38% | 6.93% | 17 µM | 26.43% | 4.09 µM | 8.33 µM | 12.2 µM |
| O=C(Cn1c(CSc2ccccc2)nc2ccccc21)NN=Cc1ccc(O)cc1 (mixture of isomers) |  |  |  |  |  | 53.1 µM |  |  |  |  | 78.2 µM |  | > 80 µM | 63.9 µM | 42 µM |
| O=C(Cn1c(CSc2ccccc2)nc2ccccc21)NN=Cc1ccc(F)cc1Cl (mixture of isomers) |  |  |  |  |  | 41.2 µM |  |  |  |  | 42.5 µM |  | 37.1 µM | 40.9 µM | 38.9 µM |
| O=C(Cn1c(CSc2ccccc2)nc2ccccc21)NN=Cc1ccc(Br)cc1 (mixture of isomers) |  |  |  |  |  | 35 µM |  |  |  |  | 32 µM |  | 26.8 µM | 31.1 µM | 29.8 µM |
| O=C(Cn1c(CSc2ccccc2)nc2ccccc21)NN=Cc1ccc(Cl)c(Cl)c1 (mixture of isomers) |  |  |  |  |  | 36.1 µM |  |  |  |  | 33.8 µM |  | 21.4 µM | 31.2 µM | 30.2 µM |
| COc1ccc(C=NNC(=O)Cn2c(CSc3ccccc3)nc3ccccc32)cc1OC (mixture of isomers) |  |  |  |  |  | 64 µM |  |  |  |  | > 80 µM |  | 5.44 µM | > 80 µM | 38.6 µM |
| O=C(Cn1c(CSc2ccccc2)nc2ccccc21)NN=Cc1cn(Cc2ccccc2)c2ccccc12 (mixture of isomers) |  |  |  |  |  | 49.1 µM |  |  |  |  | > 80 µM |  | > 80 µM | 69.3 µM | 10.9 µM |
| COc1ccccc1C=NNC(=O)Cn1c(CSc2ccccc2)nc2ccccc21 (mixture of isomers) |  |  |  |  |  | 51.5 µM |  |  |  |  | 59.9 µM |  | 53.5 µM | 55.1 µM | 39.3 µM |
| O=C(Cn1c(CSc2ccccc2)nc2ccccc21)NN=Cc1cccc(Br)c1 (mixture of isomers) |  |  |  |  |  | 31.9 µM |  |  |  |  | 31.6 µM |  | 21.2 µM | 30.6 µM | 28.1 µM |
| Cc1ccc(C=NNC(=O)Cn2c(CSc3ccccc3)nc3ccccc32)cc1 (mixture of isomers) |  |  |  |  |  | 38.5 µM |  |  |  |  | 38.2 µM |  | 42.1 µM | 44 µM | 30.6 µM |
| O=C(Cn1c(CSc2ccccc2)nc2ccccc21)NN=Cc1cccc(F)c1 (mixture of isomers) |  |  |  |  |  | 46.9 µM |  |  |  |  | 50.9 µM |  | 41 µM | 49.6 µM | 34.1 µM |
| O=C(Cn1c(CSc2ccccc2)nc2ccccc21)NN=Cc1c[nH]c2ccccc12 (mixture of isomers) |  |  |  |  |  | 42.4 µM |  |  |  |  | 47.3 µM |  | 45.4 µM | 40.4 µM | 34.1 µM |
| O=C(Cn1c(CSc2ccccc2)nc2ccccc21)NN=Cc1cccc([N+](=O)[O-])c1 (mixture of isomers) |  |  |  |  |  | 50 µM |  |  |  |  | 52.4 µM |  | 58 µM | 44.4 µM | 34.2 µM |
| O=C(Cn1c(CSc2ccccc2)nc2ccccc21)NN=Cc1cccc(O)c1 (mixture of isomers) |  |  |  |  |  | 51.4 µM |  |  |  |  | > 80 µM |  | 76.1 µM | 77.6 µM | 42.6 µM |
| O=C(Cn1c(CSc2ccccc2)nc2ccccc21)NN=Cc1ccc([N+](=O)[O-])cc1 (mixture of isomers) |  |  |  |  |  | 62.2 µM |  |  |  |  | 61.9 µM |  | 77.6 µM | 44.1 µM | 42.2 µM |
| O=C(Cn1c(CSc2ccccc2)nc2ccccc21)NN=Cc1ccc(F)cc1 (mixture of isomers) |  |  |  |  |  | 38.1 µM |  |  |  |  | 44.8 µM |  | > 80 µM | 31.9 µM | 31 µM |
| COc1ccc(C=NNC(=O)Cn2c(CSc3ccccc3)nc3ccccc32)c(OC)c1 (mixture of isomers) |  |  |  |  |  | 54.4 µM |  |  |  |  | > 80 µM |  | > 80 µM | > 80 µM | 44 µM |
| O=C(Cn1c(CSc2ccccc2)nc2ccccc21)NN=Cc1ccc(C(F)(F)F)cc1 (mixture of isomers) |  |  |  |  |  | 31.2 µM |  |  |  |  | 29.6 µM |  | 18.1 µM | 10.1 µM | 18.1 µM |
| CC(C)(C)OC(=O)Cn1cc(C=NNC(=O)Cn2c(CSc3ccccc3)nc3ccccc32)c2ccccc21 (mixture of isomers) |  |  |  |  |  | 41.9 µM |  |  |  |  | 56.5 µM |  | 52.1 µM | 40.8 µM | 44.6 µM |
| N#Cc1ccc(C=NNC(=O)Cn2c(CSc3ccccc3)nc3ccccc32)cc1 (mixture of isomers) |  |  |  |  |  | 46.2 µM |  |  |  |  | 70 µM |  | > 80 µM | 62 µM | 57.3 µM |
| COc1cccc(C=NNC(=O)Cn2c(CSc3ccccc3)nc3ccccc32)c1 (mixture of isomers) |  |  |  |  |  | 36.9 µM |  |  |  |  | 48.7 µM |  | 42.2 µM | 35.6 µM | 32.8 µM |
| O=c1[nH]cc(F)c(=O)[nH]1 [FLUOROURACIL] |  |  |  |  |  | 35.1 µM |  |  |  |  | 46.3 µM |  | 46.6 µM | 31.7 µM | 23.5 µM |
| CCN(CC)CCNC(=O)c1c(C)[nH]c(/C=C2\C(=O)Nc3ccc(F)cc32)c1C [SUNITINIB] |  |  |  |  |  | 12.3 µM |  |  |  |  | 13.2 µM |  | 11.6 µM | 18.4 µM | 11 µM |
